Experimental data from ChEMBL document CHEMBL4130501 (Eur J Med Chem, 2017).
Calls of active or inactive are those of the source. No cut-off for these calls is given here.

Experiments:
[1] = Antioxidant activity assessed as DPPH radical scavenging activity incubated for 60 mins under dark condition by spectrophotometry; assay type: functional
Summary of the method: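 DPPH radical scavenging was measured, and the IC50 was taken as the compound concentration giving 50% scavenging.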

Cholinesterase [2] = target: T1, Cholinesterase (Homo sapiens, UniProt P06276); test: Inhibition of BuChE (unknown origin) at 500 nM pre-incubated for 20 mins before S-Butyrylthiocholine iodide substrate addition by Ellman reagent based spectrophotometry
Summary of the method: (§1)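 Cholinesterase inhibition was tested with the compound at 500 nM and reported as percent inhibition, mean ± SEM.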

[3] = Inhibition of AChE (unknown origin) at 500 nM pre-incubated for 20 mins before acetylthiocholine iodide substrate addition by Ellman reagent based spectrophotometry; details: Homo sapiens; summary of the method: as §1
Cholinesterase [4] = target: T1, Cholinesterase; test: Inhibition of BuChE (unknown origin) pre-incubated for 20 mins before S-Butyrylthiocholine iodide substrate addition by Ellman reagent based spectrophotometry
[5] = target: Amyloid-beta precursor protein (Homo sapiens) (UniProt P05067); test: Inhibition of self-induced amyloid beta (1 to 42) (unknown origin) aggregation at 10 uM after 24 hrs by thioflavin T-based fluorometric assay relative to control
Summary of the method: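 Self-mediated Aβ1-42 aggregation was followed by thioflavin-T fluorescence with 10 µM inhibitor present. Percent inhibition was reported as mean ± SEM.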

[6] = Permeability at 100 ug/ml incubated for 10 hrs by PAMPA method; assay type: ADME; details: read-out: Peff
Summary of the method: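 Passive BBB permeation was measured by PAMPA-BBB through an artificial lipid membrane, with Pe given in 10^-6 cm s^-1. Classification: Pe > 4.7 is CNS+, 4.7 to 1.8 is uncertain, and Pe < 1.8 is CNS−.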

[7] = Metal chelating activity against Cupric ions assessed as induction of isosbestic shift of maximum absorption upon addition of CuCl2 at 10 uM incubated for 30 mins UV-Vis spectrophotometry
HT-22 [8] = test: Cytotoxicity in mouse HT22 cells assessed as reduction in cell viability at 30 to 100 uM incubated for 24 hrs by MTT assay; assay type: cell-based; details: ht-22, 24 h
Summary of the method: (§2)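 Mouse HT22 cells were exposed to compounds at 30, 50 and 100 µM for 24 h. Viability was read by colorimetric MTT assay and compared with untreated control cells (n = 3).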

HT-22 [9] = test: Neuroprotective activity against glutamate-induced cytotoxicity in mouse HT22 cells assessed as increase cell viability at 30 uM pre-incubated for 30 mins before glutamate stimulation for 24 hrs by MTT assay; assay type: functional, cell-based
Summary of the method: (§3)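 HT22 cells were pretreated for 30 min with compounds at 3, 10 or 30 µM, then exposed to […] glutamate for 24 h. Viability was read by MTT (n = 3) and compared against the glutamate-only group and the control.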

HT-22 [10] = test: Cytotoxicity in mouse HT22 cells assessed as reduction in cell viability at 100 uM incubated for 24 hrs by MTT assay; assay type: cell-based; details: ht-22, 24 h; summary of the method: as §2
HT-22 [11] = test: Neuroprotective activity against glutamate-induced cytotoxicity in mouse HT22 cells assessed as increase cell viability at 10 uM pre-incubated for 30 mins before glutamate stimulation for 24 hrs by MTT assay; assay type: functional, cell-based; summary of the method: as §3
HT-22 [12] = test: Neuroprotective activity against glutamate-induced cytotoxicity in mouse HT22 cells assessed as increase cell viability at 3 to 30 uM pre-incubated for 30 mins before glutamate stimulation for 24 hrs by MTT assay; assay type: functional, cell-based; summary of the method: as §3
HT-22 [13] = test: Cytotoxicity in mouse HT22 cells assessed as reduction in cell viability at 30 uM incubated for 24 hrs by MTT assay; assay type: cell-based; details: ht-22, 24 h; summary of the method: as §2

Sequence of Amyloid-beta precursor protein (Homo sapiens) (P05067 whole entry): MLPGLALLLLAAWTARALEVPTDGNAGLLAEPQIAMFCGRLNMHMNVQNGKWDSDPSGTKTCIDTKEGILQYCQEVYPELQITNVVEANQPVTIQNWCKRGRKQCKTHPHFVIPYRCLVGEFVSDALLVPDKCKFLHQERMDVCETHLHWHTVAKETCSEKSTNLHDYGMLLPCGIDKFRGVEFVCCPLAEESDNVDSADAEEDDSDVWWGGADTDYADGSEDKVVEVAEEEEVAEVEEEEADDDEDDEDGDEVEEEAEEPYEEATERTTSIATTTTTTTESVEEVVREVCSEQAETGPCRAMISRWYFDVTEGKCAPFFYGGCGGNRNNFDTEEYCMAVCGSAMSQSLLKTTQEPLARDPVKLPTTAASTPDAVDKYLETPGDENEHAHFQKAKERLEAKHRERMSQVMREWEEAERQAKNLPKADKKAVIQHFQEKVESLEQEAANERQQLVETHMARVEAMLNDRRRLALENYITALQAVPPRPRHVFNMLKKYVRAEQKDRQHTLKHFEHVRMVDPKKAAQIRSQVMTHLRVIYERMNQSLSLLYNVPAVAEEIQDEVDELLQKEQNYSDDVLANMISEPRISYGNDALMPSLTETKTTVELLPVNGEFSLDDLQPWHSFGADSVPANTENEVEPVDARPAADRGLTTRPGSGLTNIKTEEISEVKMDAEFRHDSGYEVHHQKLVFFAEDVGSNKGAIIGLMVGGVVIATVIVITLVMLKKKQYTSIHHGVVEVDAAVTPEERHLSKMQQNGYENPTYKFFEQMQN
T1 sequence (P06276 whole entry): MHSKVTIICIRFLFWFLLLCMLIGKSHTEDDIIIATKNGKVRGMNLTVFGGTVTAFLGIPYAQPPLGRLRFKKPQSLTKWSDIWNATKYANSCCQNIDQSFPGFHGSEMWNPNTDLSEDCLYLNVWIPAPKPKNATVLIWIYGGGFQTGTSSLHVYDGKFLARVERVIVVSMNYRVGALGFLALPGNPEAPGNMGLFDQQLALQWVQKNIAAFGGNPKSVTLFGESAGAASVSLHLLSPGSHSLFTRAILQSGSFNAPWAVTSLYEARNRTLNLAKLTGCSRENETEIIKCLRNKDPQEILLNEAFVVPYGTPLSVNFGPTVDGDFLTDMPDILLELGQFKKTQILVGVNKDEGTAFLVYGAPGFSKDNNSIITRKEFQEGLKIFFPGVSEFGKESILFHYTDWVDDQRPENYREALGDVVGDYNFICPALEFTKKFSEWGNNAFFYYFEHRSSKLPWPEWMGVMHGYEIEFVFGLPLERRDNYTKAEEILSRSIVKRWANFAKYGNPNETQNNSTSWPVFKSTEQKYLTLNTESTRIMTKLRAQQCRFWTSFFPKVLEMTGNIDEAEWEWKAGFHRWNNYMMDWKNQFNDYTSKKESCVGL

SMILES	IC50 [1]	inhibition (Cholinesterase [2])	inhibition [3]	IC50 (Cholinesterase [4])	inhibition [5]	Papp at 10 h, 100 ug/ml [6]	Activity [7]	Activity (HT-22 [8])	Activity (HT-22 [9])	Activity (HT-22 [10])	Activity (HT-22 [11])	Activity (HT-22 [12])	Activity (HT-22 [13])
Cc1c(C)c2c(c(C)c1O)CCC(C)(C(=O)O)O2 (stereo unspecified) [TROLOX]	23.5 µM												
CCN(C)C(=O)Oc1cccc(CNC(=O)CCCCC2CCSS2)c1 (stereo unspecified)	4.3 µM	77.3%	3.66%	0.378 µM	51.8%	27.8 ×10⁻⁶ cm/s	Active	Non-Toxic	inactive				
CCN(C)C(=O)Oc1cccc(CCNC(=O)CCCCC2CCSS2)c1 (stereo unspecified)	4.88 µM	76.7%	-1.48%	0.34 µM	49.8%	12.1 ×10⁻⁶ cm/s		Non-Toxic	inactive				
CCN(C)C(=O)Oc1cccc(NC(=O)c2cc(O)c(O)c(O)c2)c1	10.6 µM	7.98%	23.6%		47.3%	3.08 ×10⁻⁶ cm/s	Active			Toxic	Active		
CCN(C)C(=O)Oc1cccc(CCNC(=O)c2cc(=O)c3ccccc3o2)c1	> 100 µM	49.1%	22.1%	0.511 µM	67.4%			Toxic				inactive	
CCN(C)C(=O)Oc1cccc([C@H](C)N(C)C)c1 [RIVASTIGMINE]		30.1%	1.92%			16.3 ×10⁻⁶ cm/s							
CCN(C)C(=O)Oc1cccc(CCNC(=O)c2cc(O)c(O)c(O)c2)c1	11.7 µM	58.8%	3.48%	0.452 µM	27.1%	5.14 ×10⁻⁶ cm/s	Active			Toxic		inactive	
CCN(C)C(=O)Oc1cccc(NC(=O)CCCCC2CCSS2)c1 (stereo unspecified)	4.53 µM	77.4%	0.51%	0.356 µM	46.3%	10.3 ×10⁻⁶ cm/s	Active	Non-Toxic	inactive				
CCN(C)C(=O)Oc1cccc(NC(=O)c2cc(=O)c3ccccc3o2)c1	> 100 µM	53.8%	9.03%	0.507 µM	63.8%			Toxic				inactive	
CCN(C)C(=O)Oc1cccc(CNC(=O)c2cc(O)c(O)c(O)c2)c1	12.9 µM	2.39%	5.53%		51.8%	4.86 ×10⁻⁶ cm/s	Active	Non-Toxic	Active				
CCN(C)C(=O)Oc1cccc(CNC(=O)c2cc(=O)c3ccccc3o2)c1	> 100 µM	37.1%	12.7%	0.65 µM	55.2%						Active		Toxic
